Experimental data as given in ChEMBL document CHEMBL3407478, “Development of a series of aryl pyrimidine kynurenine monooxygenase inhibitors as potential therapeutic agents for the treatment of Huntington's disease” (J Med Chem, 2015).

How the values were obtained:
[1] = Lipophilicity, log P of the compound at pH 7; assay type: physicochemical; conditions: buffer
[2] = Aqueous solubility of the compound; assay type: physicochemical
[3] = Permeability from basolateral to apical side in human Caco2 cells; assay type: ADME, cell-based; conditions: Caco-2, read-out: permeability
[4] = Permeability from apical to basolateral side in human Caco2 cells; assay type: ADME, cell-based; conditions: Caco-2, read-out: permeability
[5] = test system: Plasma; test: Dose normalized AUC (0 to infinity) in Sprague-Dawley rat plasma at 6.2 mg equivalents/kg, iv; assay type: ADME, cell-free
[6] = MRT in Sprague-Dawley rat plasma at 6.2 mg equivalents/kg, iv; assay type: ADME, cell-free
Procedure, shortened: (§1)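 Nonfasted male Sprague-Dawley rats (300−370 g). Single iv tail-vein dose of 6.2 mg equiv/kg (1.24 mg equiv/mL in DMSO:PEG400:water 10:40:50) or oral gavage of 12 mg equiv/kg (1.20 mg equiv/mL in 10% hydroxypropyl-β-cyclodextrin). Terminal bleeds under isoflurane (N = 3) at 0.083−24 h; heparin plasma; tissues snap-frozen.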

[7] = test system: Plasma; test: Dose normalized AUC (0 to infinity) in Sprague-Dawley rat plasma at 12 mg equivalents/kg, po; assay type: ADME, cell-free
[8] = Tmax in Sprague-Dawley rat plasma at 12 mg equivalents/kg, po; assay type: ADME, cell-free; procedure, shortened: as §1
[9] = Half life in Sprague-Dawley rat brain at 6.2 mg equivalents/kg, iv; assay type: ADME, tissue-based
[10] = test system: Brain; test: Dose normalized AUC (0 to infinity) in Sprague-Dawley rat brain at 12 mg equivalents/kg, po; assay type: ADME, tissue-based; conditions: in vivo
[11] = test system: Brain; test: Dose normalized Cmax in Sprague-Dawley rat brain at 12 mg equivalents/kg, po; assay type: ADME, tissue-based; conditions: in vivo
[12] = Half life in Sprague-Dawley rat plasma at 10 mg equivalents/kg, po after 0.25 to 12 hrs; assay type: ADME, organism-based
Procedure, shortened: (§2)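 Male Sprague-Dawley rats given a single oral dose of 10 mg equiv/kg as a 2 mg equiv/mL solution in 10% hydroxypropyl-β-cyclodextrin. Plasma, liver, kidney, cortex, striatum and CSF levels were measured from 0.25 to 12 h. Brain tissue was taken from nonperfused brains. CSF AUCN covers 0–8 h because the elimination phase was undefined.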

[13] = test system: Cerebrospinal fluid; test: Dose normalized Cmax in Sprague-Dawley rat CSF at 10 mg equivalents/kg, po after 0.25 to 12 hrs; assay type: ADME, organism-based; conditions: in vivo; procedure, shortened: as §2
[14] = test system: Cortex; test: Dose normalized Cmax in Sprague-Dawley rat cortex at 10 mg equivalents/kg, po after 0.25 to 12 hrs; assay type: ADME, organism-based; conditions: in vivo; procedure, shortened: as §2
[15] = Tmax in Sprague-Dawley rat cortex at 10 mg equivalents/kg, po after 0.25 to 12 hrs; assay type: ADME, organism-based
Procedure, shortened: (§3)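 Fed male Sprague-Dawley rats given a single oral dose of 10 mg equiv/kg as 2 mg equiv/mL in 10% hydroxypropyl-β-cyclodextrin. Plasma, CSF, kidney, liver, and cortex and striatum from nonperfused brains sampled from 0.25 to 12 h.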

[16] = test system: Striatum; test: Dose normalized AUC (0 to infinity) in Sprague-Dawley rat striatum at 10 mg equivalents/kg, po after 0.25 to 12 hrs; assay type: ADME, organism-based; conditions: in vivo; procedure, shortened: as §2
[17] = test system: Striatum; test: Dose normalized Cmax in Sprague-Dawley rat striatum at 10 mg equivalents/kg, po after 0.25 to 12 hrs; assay type: ADME, organism-based; conditions: in vivo; procedure, shortened: as §2
[18] = Tmax in Sprague-Dawley rat striatum at 10 mg equivalents/kg, po after 0.25 to 12 hrs; assay type: ADME, organism-based; procedure, shortened: as §3
[19] = test system: Kidney; test: Dose normalized AUC (0 to infinity) in Sprague-Dawley rat kidney at 10 mg equivalents/kg, po after 0.25 to 12 hrs; assay type: ADME, organism-based; conditions: in vivo; procedure, shortened: as §2
[20] = test system: Kidney; test: Dose normalized Cmax in Sprague-Dawley rat kidney at 10 mg equivalents/kg, po after 0.25 to 12 hrs; assay type: ADME, organism-based; conditions: in vivo; procedure, shortened: as §2
[21] = Tmax in Sprague-Dawley rat kidney at 10 mg equivalents/kg, po after 0.25 to 12 hrs; assay type: ADME, organism-based; procedure, shortened: as §3
[22] = Half life in Sprague-Dawley rat kidney at 10 mg equivalents/kg, po after 0.25 to 12 hrs; assay type: ADME, organism-based; procedure, shortened: as §2
[23] = test system: Liver; test: Dose normalized Cmax in Sprague-Dawley rat liver at 10 mg equivalents/kg, po after 0.25 to 12 hrs; assay type: ADME, organism-based; conditions: in vivo; procedure, shortened: as §2
[24] = Tmax in Sprague-Dawley rat liver at 10 mg equivalents/kg, po after 0.25 to 12 hrs; assay type: ADME, organism-based; procedure, shortened: as §3
[25] = test system: Plasma; test: Dose normalized AUC (0 to infinity) in wild-type FVB/N mouse plasma at 5 mg equivalents/kg, iv by LC-MS/MS analysis; assay type: ADME, organism-based; conditions: in vivo
Procedure, shortened: (§4)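 Male mice given a single 5 mg equiv/kg iv bolus: FVB wild type, Bcrp(−/−), Mdr1a/b(−/−) and Mdr1a/b(−/−)/Bcrp(−/−). Brain and plasma concentration–time profiles were used to derive dose-normalized AUC (0–infinity).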

[26] = test system: Plasma; test: Dose normalized AUC (0 to infinity) in BCRP knock out FVB/N mouse plasma at 5 mg equivalents/kg, iv by LC-MS/MS analysis; assay type: ADME, organism-based; conditions: in vivo; procedure, shortened: as §4
[27] = test system: Brain; test: Dose normalized AUC (0 to infinity) in MDR1a knock out FVB/N mouse brain at 5 mg equivalents/kg, iv by LC-MS/MS analysis; assay type: ADME, organism-based; conditions: in vivo; procedure, shortened: as §4
[28] = test system: Plasma; test: Dose normalized AUC (0 to infinity) in BCRP and MDR1a knock out FVB/N mouse plasma at 5 mg equivalents/kg, iv by LC-MS/MS analysis; assay type: ADME, organism-based; conditions: in vivo; procedure, shortened: as §4
[29] = test system: Brain; test: Dose normalized AUC (0 to infinity) in BCRP and MDR1a knock out FVB/N mouse brain at 5 mg equivalents/kg, iv by LC-MS/MS analysis; assay type: ADME, organism-based; conditions: in vivo; procedure, shortened: as §4
[30] = Fraction unbound in mouse plasma; assay type: ADME, cell-free
[31] = test system: Rattus norvegicus; test: Inhibition of KMO in Sprague-Dawley rat plasma assessed as time duration for elevation in anthranilic acid plasma level at 10 mg/kg, po by […] analysis; assay type: functional
Procedure, shortened: (§5)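 Sprague-Dawley rats given a single 10 mg/kg oral dose. KYN, 3-HK, KYNA and AA were quantified in plasma by LC-MS/MS at multiple time points.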

[32] = test system: Rattus norvegicus; test: Inhibition of KMO in Sprague-Dawley rat plasma assessed as time duration for reduction in 3-HK plasma level at 10 mg/kg, po by […] analysis; assay type: functional; procedure, shortened: as §5
[33] = AUC (0 to 240 mins) in Sprague-Dawley rat striatal extracellular fluid at 10 mg/kg, po by […] analysis; assay type: ADME, organism-based; design: time < 4 hr, dose 10 mg/kg, route oral
Procedure, shortened: (§6)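 Freely moving Sprague-Dawley rats given 10 mg/kg po, with a microdialysis probe implanted in the striatum. Dialysate was sampled over 0–240 min for free compound and for KYN, KYNA, AA and 3-HK, quantified by LC-MS/MS. Metabolite changes were compared with t = 0 min by 2-way ANOVA.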

[34] = test system: Rattus norvegicus; test: Inhibition of KMO in Sprague-Dawley rat brain assessed as time duration for elevation in kynurenic acid plasma level at 10 mg/kg, po by […] analysis; assay type: functional
[35] = test system: Rattus norvegicus; test: Inhibition of KMO in Sprague-Dawley rat striatum brain microdialysate assessed as time duration for elevation in kynurenine level at 10 mg/kg, po by […] analysis; assay type: functional; procedure, shortened: as §6
[36] = test system: Rattus norvegicus; test: Inhibition of KMO in po dosed Sprague-Dawley rat plasma assessed as elevation in kynurenic acid plasma level by […] analysis; assay type: functional, organism-based
[37] = test system: Rattus norvegicus; test: Inhibition of KMO in po dosed Sprague-Dawley rat plasma assessed as elevation in anthranilic acid plasma level by […] analysis; assay type: functional, organism-based
[38] = test system: Rattus norvegicus; test: Inhibition of KMO in po dosed Sprague-Dawley rat plasma assessed as reduction in quinolinic acid plasma level by LC-MS/MS analysis

Q: For `O=C(O)c1cc(-c2ccc(OC3CC3)c(Cl)c2)ncn1`, which logD [1] is on record?
A: The logD was 0.9.

Q: What about the solubility [2] of the same molecule?
A: Its solubility is > 1000 µg/mL.

Q: What about the Papp B→A [3] of the same molecule?
A: Its Papp B→A is 30.4 ×10⁻⁶ cm/s.

Q: What about the Papp A→B [4] of the same molecule?
A: The Papp A→B was 18.7 ×10⁻⁶ cm/s.

Q: And the AUC/dose [5]?
A: Its AUC/dose is 12 µM·kg·h/mg.

Q: What about the MRT [6] of the same molecule?
A: Its MRT is 1.1 h.

Q: What about the AUC/dose [7] of the same molecule?
A: The AUC/dose was 7.6 µM·kg·h/mg.

Q: And the Tmax [8]?
A: Its Tmax is 1 h.

Q: What about the half-life [9] of the same molecule?
A: Its half-life is 42 min.

Q: What about the AUC/dose [10] of the same molecule?
A: The AUC/dose was 0.12 µM·kg·h/mg.

Q: What about the Cmax/dose [11] of the same molecule?
A: The Cmax/dose was 0.035 µM·kg/mg.

Q: And the half-life [12]?
A: The half-life was 102 min.

Q: What about the Cmax/dose [13] of the same molecule?
A: Its Cmax/dose is 0.011 µM·kg/mg.

Q: What about the Cmax/dose [14] of the same molecule?
A: The Cmax/dose was 0.03 µM·kg/mg.

Q: What about the Tmax [15] of the same molecule?
A: Its Tmax is 30 min.

Q: And the AUC/dose [16]?
A: Its AUC/dose is 0.1 µM·kg·h/mg.

Q: And the Cmax/dose [17]?
A: Its Cmax/dose is 0.047 µM·kg/mg.

Q: What about the Tmax [18] of the same molecule?
A: Its Tmax is 30 min.

Q: And the AUC/dose [19]?
A: The AUC/dose was 70 µM·kg·h/mg.

Q: And the Cmax/dose [20]?
A: The Cmax/dose was 26 µM·kg/mg.

Q: What about the Tmax [21] of the same molecule?
A: The Tmax was 30 min.

Q: What about the half-life [22] of the same molecule?
A: Its half-life is 120 min.

Q: And the Cmax/dose [23]?
A: Its Cmax/dose is 9.3 µM·kg/mg.

Q: What about the Tmax [24] of the same molecule?
A: Its Tmax is 30 min.

Q: What about the AUC/dose [25] of the same molecule?
A: The AUC/dose was 3.1 µM·kg·h/mg.

Q: And the AUC/dose [26]?
A: Its AUC/dose is 3.6 µM·kg·h/mg.

Q: What about the AUC/dose [27] of the same molecule?
A: The AUC/dose was 0.073 µM·kg·h/mg.

Q: And the AUC/dose [28]?
A: Its AUC/dose is 3.6 µM·kg·h/mg.

Q: And the AUC/dose [29]?
A: Its AUC/dose is 0.23 µM·kg·h/mg.

Q: What about the fraction unbound [30] of the same molecule?
A: The fraction unbound was 0.036.

Q: And the Time [31]?
A: Its Time is 8 h.

Q: And the Time [32]?
A: The Time was 8 h.

Q: What about the AUC(0-t) at 4 h [33] of the same molecule?
A: The AUC(0-t) at 4 h was 0.066 µM·h.

Q: And the Time [34]?
A: The Time was “>=4 hr”.

Q: What about the Time [35] of the same molecule?
A: Its Time is 40 min.

Q: What about the inhibition [36] of the same molecule?
A: Its inhibition is “Dose-dependent effect”.

Q: What about the inhibition [37] of the same molecule?
A: The inhibition was “Dose-dependent effect”.

Q: What about the inhibition [38] of the same molecule?
A: The inhibition was “Dose-dependent effect”.
